Beta2AR agonist – human beta-2 adrenergic receptor agonism by FAP; 340,000 tested, 0.43% active; response, % (no concentration beside the values); P07550; Am2.2-beta2AR cells, FAP receptor internalization, flow cytometry;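 active = response above a set limit, near 3 SD of response in nonfluorescent compounds, cut at about 42% in these data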
UPR CHOP act – apoptotic UPR (CHOP) activation. 330,000 tested, 0.34% active. activation, % at 10 µM. AID 449763. CHO-CHOP luciferase reporter, luminescence; percent of tunicamycin response over DMSO baseline;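 active = at 10 µM dose, activation of 40% or more, normalized to positive control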;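 also: 100% = tunicamycin at 10 µg/mL and 0% = DMSO alone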
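measured by = luciferase luminescence | assay system = CHO-CHOP cells, stable luciferase reporter of PERK-eIF2a-CHOP signalling | amount = 500 reporter cells seeded per well | timing = 6 h compound exposure at 37 °C after overnight seeding | controls = positive tunicamycin 10 µg/mL, negative DMSO alone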
CHOP inhibitor – blocks CHOP induction under ER stress. 220,000 tested, 3.8% active. inhibition, % at 10 µM. CHO-K1 CHOP-promoter luciferase, tunicamycin-induced, 15-18 h;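 active = compounds that reduced the stress-induced luciferase reporter signal by more than about 70% of percent inhibition, limit read from the data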;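 also: 0% = tunicamycin plus vehicle and 100% = wells without tunicamycin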
VLA-4 inh – inhibition in a human VLA-4 binding assay; VLA-4 expressing cells, ligand binding flow cytometry; inhibition, % (about 7 µM as worked out from the volumes in the protocol); 330,000 tested, 0.2% active; in the data active = inhibition above about 50%
Target sequence (P13612 whole entry, looked up): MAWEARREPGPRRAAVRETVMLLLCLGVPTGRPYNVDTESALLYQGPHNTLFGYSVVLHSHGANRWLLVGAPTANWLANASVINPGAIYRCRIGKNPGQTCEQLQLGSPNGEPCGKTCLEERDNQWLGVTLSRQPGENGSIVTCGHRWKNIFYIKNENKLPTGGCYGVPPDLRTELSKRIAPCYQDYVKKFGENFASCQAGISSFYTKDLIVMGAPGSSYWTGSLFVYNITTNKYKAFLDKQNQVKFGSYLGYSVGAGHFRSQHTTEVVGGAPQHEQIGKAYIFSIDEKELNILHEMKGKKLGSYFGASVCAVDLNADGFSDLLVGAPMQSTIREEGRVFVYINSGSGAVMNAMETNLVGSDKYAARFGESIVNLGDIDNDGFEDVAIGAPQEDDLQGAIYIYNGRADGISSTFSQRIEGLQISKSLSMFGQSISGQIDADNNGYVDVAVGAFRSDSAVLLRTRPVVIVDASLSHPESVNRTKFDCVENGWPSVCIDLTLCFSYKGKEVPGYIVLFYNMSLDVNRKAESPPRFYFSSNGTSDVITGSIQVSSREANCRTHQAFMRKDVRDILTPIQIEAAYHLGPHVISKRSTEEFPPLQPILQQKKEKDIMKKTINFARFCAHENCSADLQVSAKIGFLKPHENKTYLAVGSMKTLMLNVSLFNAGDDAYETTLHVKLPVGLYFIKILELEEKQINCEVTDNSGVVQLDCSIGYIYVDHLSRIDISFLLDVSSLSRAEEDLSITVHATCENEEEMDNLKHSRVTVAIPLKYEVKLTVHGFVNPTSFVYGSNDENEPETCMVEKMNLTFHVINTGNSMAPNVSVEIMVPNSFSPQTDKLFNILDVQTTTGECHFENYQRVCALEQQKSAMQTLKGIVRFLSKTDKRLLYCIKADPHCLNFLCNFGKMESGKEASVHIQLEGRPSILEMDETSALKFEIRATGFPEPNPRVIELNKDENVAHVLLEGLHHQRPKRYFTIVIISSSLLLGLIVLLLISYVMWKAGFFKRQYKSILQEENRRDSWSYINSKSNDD
XBP1 UPR activ – adaptive UPR (XBP1) activation. CHO-XBP1 luciferase reporter, IRE1-XBP1 UPR activation, luminescence; percent of tunicamycin response, DMSO as zero. activation, % at 20 µM. 330,000 tested, 0.33% active. AID 463104;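 active = versus positive control, 20 µM dose yields 30% or more activation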;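 also: 100% = tunicamycin at 10 µg/mL and 0% = DMSO only wells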
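assay system = CHO-XBP1 luciferase reporter cells | amount = 1000 cells/well | buffer or medium = F12 plus 10% FBS | compound dosing = single point, 20 µM final compound, 1% DMSO | incubation = 16-18 h cell attachment at 37 °C, then 6 h compound exposure | detection = Steady-Glo luminescence read | controls = tunicamycin 10 µg/mL and vehicle-only wells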
The depositor's hits bear a star; / = not tested or not shown. This is one part of a sample in which hits are shown more often than they occur.

SMILES	Beta2AR agonist	UPR CHOP act	CHOP inhibitor	VLA-4 inh	XBP1 UPR activ
CCOC(=O)c1c(NC(=O)COC)sc2c1CCCC2	0	0	86*	2	-1
O=C(NCCC1=CCCCC1)C1CCC(CNc2nc(=S)[nH]c3ccccc23)CC1 (centres undefined)	1	3	94*	6	10
COCc1cc(C)nc(NC2CCCCC2)c1C#N	-5	-2	82*	7	0
CCN(CC(=O)N1CCOCC1)S(=O)(=O)c1cc(Cl)ccc1Cl	4	1	/	-1	-4
C=CCN1C(=O)/C(=C2/Sc3ccc(OC)cc3N2C)SC1=NCc1ccccc1	5	1	-1	10	9
O=C(/C=C/c1ccccc1F)N1CCN(c2ccccn2)CC1	1	1	/	-1	2
CCCCc1nn(-c2cc(Cl)ccc2OC)c2c1C(=O)CC(C)(C)C2	-23	4	81*	-3	-2
CC(CC(=O)NCc1ccco1)S(=O)(=O)c1ccc2c(c1)CCN2C(=O)C1CC1 (centres undefined)	-15	-2	/	-14	-6
Cc1cc(NC(=O)COC(=O)CNC(=O)c2cccs2)c([N+](=O)[O-])cc1C	-1	1	/	23	-3
Cc1sc2ncn3ncnc3c2c1C	-3	0	90*	-9	3
O=S(=O)(c1ccc(Cl)s1)N1CCN(Cc2ccccc2)CC1	-3	-1	81*	-21	-4
CCOCCCn1c(C)nc2c(c1=O)c1nc3ccccc3nc1n2CCC1=CCCCC1	19	0	95*	14	5
Cc1cc(C)n(C(=O)CCCCCCCC(=O)n2nc(C)cc2C)n1	0	-1	36	-18	-3
Cc1ccccc1NC(=O)COC(=O)c1ccc(S(C)(=O)=O)c([N+](=O)[O-])c1	16	-2	103*	9	-6
CC(=O)C(Sc1nc(NC(C)(C)C)nc(N(C)C)n1)C(C)=O	-6	1	73*	10	-1
COc1ccc(OCC(=O)c2c[nH]c3ccccc23)cc1	1	6	-4	14	0
CCCCCSc1nc2c(c(=O)[nH]c(=O)n2C)n1C	-1	1	50	5	6
CCOC(=O)C1(C)C=C(Nc2ccc(OC)cc2)C(=O)N1c1ccc(OC)cc1 (centres undefined)	-7	-2	10	16	1
CC(C)[C@H](NC(=O)[C@@H]1CSC2c3ccccc3C(=O)N21)C(=O)N1CCCCC1 (some centres undefined)	-4	-1	/	-6	-3
O=C(CSc1nc2ccccc2c(=O)n1Cc1ccc(F)cc1)NCc1cccs1	-2	-1	82*	27	-1
Oc1cccc(-c2nc3ccc4ccccc4c3c3c2CCC3)c1	9	4	82*	19	3
O=c1cc(N2CCCCC2)c(-c2ccccc2)nn1Cc1ccccc1Cl	3	2	90*	14	-4
N#Cc1ccc(/C=C\c2nccc3c2[nH]c2ccccc23)cc1	28	-1	78*	9	-2
COc1ccc(C2CC(=O)Oc3cc(OC)c(OC)c(OC)c32)cc1 (centres undefined)	-4	2	/	/	0
COc1ccc(/C=C/C(=O)Nc2sc(Cc3ccccc3)c(C)c2C(N)=O)cc1	16	6	75*	19	6
SMILES	Beta2AR agonist	UPR CHOP act	CHOP inhibitor	VLA-4 inh	XBP1 UPR activ
Cc1nnc(SCC(=O)Nc2nc3c(s2)CC(C)CC3)s1 (centres undefined)	1	3	84*	-7	4
O=C(NN1CCOCC1)c1cc(S(=O)(=O)Nc2cccc(C(F)(F)F)c2)ccc1Cl	5	0	-15	0	-1
Cc1ccc(-c2nn(-c3ccccc3)cc2/C=N/NS(=O)(=O)c2ccccc2)cc1	-16	4	69	8	6
COc1ccc(CCNC(=O)CSc2ccc3ccccc3c2)cc1OC	0	1	31	0	3
COc1ccc(C/C(C)=N/NC(=S)Nc2ccc(Cl)cc2)cc1	58*	-1	10	10	-1
O=C(O)CCN1C(=O)/C(=C\c2ccc(-c3nc4ccccc4s3)o2)SC1=S	55*	3	74*	2	5
Cc1cc(-c2ccccc2)n(-c2ccc(C(N)=O)cc2)n1	-10	-1	4	14	0
CS(=O)(=O)c1sc2nc(-c3cccs3)cc(-c3ccccc3)c2c1N	43*	-3	30	-10	1

Screens deposited in PubChem BioAssay by several laboratories.
